# ChEMBL document CHEMBL1629654, “Breakthrough Aspergillus fumigatus and Candida albicans double infection during caspofungin treatment: laboratory characteristics and implication for susceptibility testing” (2009)
# Calls of active or inactive are those of the source. The calls are words filed in the database; no cut-off is given here.
# Key:
# [1] = system: Candida albicans; assay: Antimicrobial activity against Candida albicans isolate R at 1 ug/ml grown on RPMI 1640 medium after 48 hrs by disk diffusion method; type: functional
# In short: (§1)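 Disk diffusion on 90-mm RPMI 1640 with 2% glucose agar or on Mueller-Hinton agar. Plates were swabbed in three directions with a yeast suspension of 1–5 × 10^6 cells/ml. Paper disks (6 mm) held 1, 5 or 25 µg drug. Zone diameters were read at 24 and 48 h; values are means of two experiments.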
# [2] = system: Meyerozyma guilliermondii; assay: Antimicrobial activity against Candida guilliermondii after 48 hrs by Etest; type: functional
# [3] = system: Candida albicans; assay: Antimicrobial activity against Candida albicans isolate R at 5 ug/ml grown on Muller-Hinton agar medium after 24 hrs by disk diffusion method; type: functional; in short: as §1
# [4] = system: Candida albicans; assay: Antimicrobial activity against Candida albicans obtained from urine of patient 29 days after admission by EUCAST microdilution method; type: functional; details: 696 h
# In short: (§2)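 EUCAST broth microdilution, plates read spectrophotometrically at 490 nm. MIC is the lowest dilution giving 50% growth inhibition. C. krusei […] control included in each run.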
# [5] = system: Candida tropicalis; assay: Antimicrobial activity against Candida tropicalis after 48 hrs by NCCLS microdilution method; type: functional
# [6] = system: Candida albicans; assay: Antimicrobial activity against Candida albicans isolate S at 5 ug/ml grown on RPMI 1640 medium after 24 hrs by disk diffusion method; type: functional; in short: as §1
# [7] = system: Nakaseomyces glabratus; assay: Antimicrobial activity against Candida glabrata after 48 hrs
# [8] = system: Kluyveromyces marxianus; assay: Antimicrobial activity against Candida kefyr after 48 hrs by 50% endpoint M27-A2 method; type: functional
# [9] = system: Candida albicans; assay: Antimicrobial activity against Candida albicans isolate S obtained from blood culture of patient 4 days after admission by EUCAST microdilution method; type: functional; details: 96 h; in short: as §2
# [10] = system: Candida tropicalis; assay: Antimicrobial activity against Candida tropicalis after 48 hrs by broth microdilution method; type: functional
# [11] = system: Nakaseomyces glabratus; assay: Antimicrobial activity against Candida glabrata after 48 hrs by NCCLS microdilution method; type: functional
# [12] = system: Candida albicans; assay: Antimicrobial activity against Candida albicans isolate S infected in NMRI mouse assessed as decrease in kidney bacterial burden at 6 mg/kg, ip measured on day 4; type: functional, organism-based; parameters: dose 6 mg/kg
# [13] = system: Meyerozyma guilliermondii; assay: Antimicrobial activity against Candida guilliermondii after 48 hrs by 50% endpoint M27-A2 method; type: functional
# [14] = system: Candida tropicalis; assay: Antimicrobial activity against Candida tropicalis after 48 hrs by 50% endpoint M27-A2 method; type: functional
# [15] = system: Candida parapsilosis; assay: Antimicrobial activity against Candida parapsilosis after 48 hrs by NCCLS microdilution method; type: functional; details: Lodderomyces parapsilosis
# [16] = system: Candida parapsilosis; assay: Antimicrobial activity against Candida parapsilosis after 48 hrs by 50% endpoint M27-A2 method; type: functional; details: Lodderomyces parapsilosis
# [17] = system: Meyerozyma guilliermondii; assay: Antimicrobial activity against Candida guilliermondii after 48 hrs by NCCLS microdilution method; type: functional
# [18] = system: Candida albicans; assay: Antimicrobial activity against Candida albicans isolate R at 1 ug/ml grown on Muller-Hinton agar medium after 24 hrs by disk diffusion method; type: functional; in short: as §1
# [19] = system: Candida albicans; assay: Antimicrobial activity against Candida albicans isolate S at 25 ug/ml grown on RPMI 1640 medium after 24 hrs by disk diffusion method; type: functional; in short: as §1
# [20] = system: Candida albicans; assay: Antimicrobial activity against Candida albicans isolate R after 48 hrs by Etest; type: functional
# In short: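 Etest on RPMI 1640 agar with 2% glucose, performed according to the manufacturer's recommendations.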
# [21] = system: Nakaseomyces glabratus; assay: Antimicrobial activity against Candida glabrata after 48 hrs by 80% endpoint M27-A2 method; type: functional
# [22] = system: Pichia kudriavzevii; assay: Antimicrobial activity against Candida krusei after 48 hrs
# [23] = system: Pichia kudriavzevii; assay: Antimicrobial activity against Candida krusei after 48 hrs by Etest; type: functional
# [24] = system: Candida albicans; assay: Antimicrobial activity against Candida albicans isolate R at 1 ug/ml after 48 hrs by agar dilution method; type: functional, organism-based
# In short: (§3)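 Agar dilution on Sabouraud agar with caspofungin at 0, 0.5, 1 and 2 per ml. Isolates were subcultured 2 days on CHROMagar. Suspensions of 1×10^6 to 5×10^6 CFU/ml in sterile water were diluted 1,500-fold, and approximately 3 to 15 cells were spread per agar surface. Growth or no growth was scored, with repeated testing.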
# [25] = system: Candida albicans; assay: Antimicrobial activity against Candida albicans after 48 hrs by 50% endpoint M27-A2 method; type: functional
# [26] = system: Candida albicans; assay: Antimicrobial activity against Candida albicans obtained from wound of patient 20 days after admission by EUCAST microdilution method; type: functional; details: 480 h; in short: as §2
# [27] = system: Candida albicans; assay: Antimicrobial activity against Candida albicans isolate R after 48 hrs by microdilution method; type: functional
# In short: (§4)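 Broth microdilution in microtiter plates, read spectrophotometrically at 490 nm. MIC taken as the lowest drug dilution giving 50% growth inhibition. C. krusei […] run as control in each run. Read at 24 h and 48 h; trailing growth noted at 48 h.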
# [28] = system: Debaryomyces hansenii; assay: Antimicrobial activity against Candida famata after 48 hrs by M27-A method
# [29] = system: Clavispora lusitaniae; assay: Antimicrobial activity against Candida lusitaniae after 24 hrs by M27-A3 method; type: functional
# [30] = system: Debaryomyces hansenii; assay: Antimicrobial activity against Candida famata after 24 hrs by M27-A3 method; type: functional
# [31] = system: Pichia kudriavzevii; assay: Antimicrobial activity against Candida krusei after 48 hrs by 50% endpoint M27-A2 method; type: functional
# [32] = system: Candida albicans; assay: Antimicrobial activity against Candida albicans after 24 hrs by M27-A3 method; type: functional
# [33] = system: Candida albicans; assay: Antimicrobial activity against Candida albicans isolate C after 48 hrs by microdilution method; type: functional; in short: as §4
# [34] = system: Candida albicans; assay: Antimicrobial activity against Candida albicans isolate C after 48 hrs by EUCAST microdilution method; type: functional; in short: as §2
# [35] = system: Candida albicans; assay: Antimicrobial activity against Candida albicans isolate S at 1 ug/ml grown on Muller-Hinton agar medium after 48 hrs by disk diffusion method; type: functional; in short: as §1
# [36] = system: Clavispora lusitaniae; assay: Antimicrobial activity against Candida lusitaniae after 48 hrs
# [37] = system: Candida parapsilosis; assay: Antimicrobial activity against Candida parapsilosis after 24 hrs by M27-A3 method; type: functional; details: Lodderomyces parapsilosis
# [38] = system: Meyerozyma guilliermondii; assay: Antimicrobial activity against Candida guilliermondii after 48 hrs by 80% endpoint M27-A method
# [39] = system: Candida albicans; assay: Antimicrobial activity against Candida albicans isolate R at 2 ug/ml after 48 hrs by agar dilution method; type: functional, organism-based; in short: as §3
# [40] = system: Nakaseomyces glabratus; assay: Antimicrobial activity against Candida glabrata after 24 hrs by M27-A3 method; type: functional
# [41] = system: Candida albicans; assay: Antimicrobial activity against Candida albicans obtained from tracheal suction of patient 5 days after admission by EUCAST microdilution method; type: functional; details: Trachea, 120 h; in short: as §2
# [42] = system: Pichia kudriavzevii; assay: Antimicrobial activity against Candida krusei after 48 hrs by broth microdilution method; type: functional
# [43] = system: Pichia kudriavzevii; assay: Antimicrobial activity against Candida krusei after 48 hrs by NCCLS microdilution method; type: functional
# [44] = system: Candida tropicalis; assay: Antimicrobial activity against Candida tropicalis after 24 hrs by M27-A3 method; type: functional
# [45] = system: Candida albicans; assay: Antimicrobial activity against Candida albicans isolate S at 5 ug/ml grown on Muller-Hinton agar medium after 48 hrs by disk diffusion method; type: functional; in short: as §1
# [46] = system: Candida albicans; assay: Antimicrobial activity against Candida albicans isolate S at 1 ug/ml grown on RPMI 1640 medium after 48 hrs by disk diffusion method; type: functional; in short: as §1
# [47] = system: Candida albicans; assay: Antimicrobial activity against Candida albicans isolate S at 25 ug/ml grown on Muller-Hinton agar medium after 24 hrs by disk diffusion method; type: functional; in short: as §1
structure (smiles),measurement,setting,value
CC[C@H](C)C[C@H](C)CCCCCCCCC(=O)N[C@H]1C[C@@H](O)[C@@H](NCCN)NC(=O)[C@@H]2[C@@H](O)CCN2C(=O)[C@H]([C@H](O)CCN)NC(=O)[C@H]([C@H](O)[C@@H](O)c2ccc(O)cc2)NC(=O)[C@@H]2C[C@@H](O)CN2C(=O)[C@H]([C@@H](C)O)NC1=O [CASPOFUNGIN],inhibition zone (IZ),[1],6.2 mm
same,MIC90,[2],> 8 µg/mL
same,inhibition zone (IZ),[3],8.8 mm
same,MIC,[4],0.25 µg/mL
same,MIC90,[5],0.5 µg/mL
same,inhibition zone (IZ),[6],20.6 mm
same,MIC90,[7],0.25 µg/mL
same,MIC90,[8],1 µg/mL
same,MIC,[9],0.25 µg/mL
same,MIC90,[10],0.25 µg/mL
same,MIC90,[11],1 µg/mL
same,Activity,[12],Active
same,MIC90,[13],1 µg/mL
same,MIC90,[14],1 µg/mL
same,MIC90,[15],2 µg/mL
same,MIC90,[16],2 µg/mL
same,MIC90,[17],> 16 µg/mL
same,inhibition zone (IZ),[18],6.1 mm
same,inhibition zone (IZ),[19],25.3 mm
same,MIC,[20],> 32 µg/mL
same,MIC90,[21],1 µg/mL
same,MIC90,[22],1 µg/mL
same,MIC90,[23],1 µg/mL
same,growth inhibition (GI),[24],inactive
same,MIC90,[25],0.5 µg/mL
same,MIC,[26],0.5 µg/mL
same,MIC,[27],1 µg/mL
same,MIC90,[28],> 8 µg/mL
same,MIC90,[29],0.25 µg/mL
same,MIC90,[30],1 µg/mL
same,MIC90,[31],2 µg/mL
same,MIC90,[32],0.06 µg/mL
same,MIC,[33],≤ 0.06 µg/mL
same,MIC,[34],≤ 0.06 µg/mL
same,inhibition zone (IZ),[35],12.5 mm
same,MIC90,[36],1 µg/mL
same,MIC90,[37],1 µg/mL
same,MIC90,[38],1 µg/mL
same,growth inhibition (GI),[39],inactive
same,MIC90,[40],0.06 µg/mL
same,MIC,[41],0.25 µg/mL
same,MIC90,[42],2 µg/mL
same,MIC90,[43],1 µg/mL
same,MIC90,[44],0.06 µg/mL
same,inhibition zone (IZ),[45],20.4 mm
same,inhibition zone (IZ),[46],10.5 mm
same,inhibition zone (IZ),[47],23.3 mm
